# Calls of active or inactive are those of the source. No cut-off for these calls is given here.
# Tests used:
# PC-3 = assay: Antiproliferative activity against human PC3 cells incubated for 48 to 72 hrs by MTT assay; format: functional, cell-based
# Procedure, shortened: (§1)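 MTT assay. Cells were grown in DMEM with 10% heat-inactivated FBS at 37°C under 5% CO₂. They were seeded at 5000/well in 5% FBS DMEM for 24 h, then given compound in DMSO at 0.1, 1, 10 and 100 µmol/L for 72 h (the table footnote says 48 h). MTT was added for 4 h, formazan was dissolved in DMSO and read at 570 nm. IC₅₀ was from ≥3 independent runs; >100 μM was given if 50% inhibition was not reached.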
# A549 = assay: Antiproliferative activity against human A549 cells incubated for 48 to 72 hrs by MTT assay; format: functional, cell-based; procedure, shortened: as §1
# SGC-7901 = assay: Antiproliferative activity against human SGC7901 cells incubated for 48 to 72 hrs by MTT assay; format: functional, cell-based; procedure, shortened: as §1
# MCF7 = assay: Antiproliferative activity against human MCF7 cells incubated for 48 to 72 hrs by MTT assay; format: functional, cell-based; procedure, shortened: as §1
# HepG2 [1] = assay: Antiproliferative activity against human HepG2 cells incubated for 48 to 72 hrs by MTT assay; format: functional, cell-based; procedure, shortened: as §1
# HepG2 [2] = assay: Induction of cell cycle arrest in human HepG2 cells assessed as accumulation at G0/G1 phase at 2 umol/L incubated for 12 hrs by propidium iodide staining based flow cytometry (reference value: 64.31%); format: functional
# HepG2 [3] = assay: Induction of cell cycle arrest in human HepG2 cells assessed as accumulation at S phase at 2 umol/L incubated for 12 hrs by propidium iodide staining based flow cytometry (reference value: 25.28%); format: functional
# HepG2 [4] = assay: Induction of cell cycle arrest in human HepG2 cells assessed as accumulation at G2/M phase at 2 umol/L incubated for 12 hrs by propidium iodide staining based flow cytometry (reference value: 10.41%); format: functional
# HepG2 [5] = assay: Induction of cell cycle arrest in human HepG2 cells assessed as accumulation at G0/G1 phase at 2 umol/L incubated for 24 hrs by propidium iodide staining based flow cytometry (reference value: 64.31%); format: functional
# HepG2 [6] = assay: Induction of cell cycle arrest in human HepG2 cells assessed as accumulation at S phase at 2 umol/L incubated for 24 hrs by propidium iodide staining based flow cytometry (reference value: 25.28%); format: functional
# HepG2 [7] = assay: Induction of cell cycle arrest in human HepG2 cells assessed as accumulation at G2/M phase at 2 umol/L incubated for 24 hrs by propidium iodide staining based flow cytometry (reference value: 10.41%); format: functional
# HepG2 [8] = assay: Induction of apoptosis in human HepG2 cells at 1 umol/L incubated for 24 hrs by Annexin V-FITC/propidium iodide staining based flow cytometry (reference value: 1.96%); format: functional
# HepG2 [9] = assay: Induction of apoptosis in human HepG2 cells at 2 umol/L incubated for 24 hrs by Annexin V-FITC/propidium iodide staining based flow cytometry (reference value: 1.96%); format: functional
# HepG2 [10] = assay: Induction of apoptosis in human HepG2 cells at 4 umol/L incubated for 24 hrs by Annexin V-FITC/propidium iodide staining based flow cytometry (reference value: 1.96%); format: functional
# Mus musculus [11] = assay: Toxicity in Swiss mouse xenografted with […] assessed as increase in body weight at 15 mg/kg, ip dosed every day for 14 days; format: organism-based; details: in vivo, 336 h
# Procedure, shortened: (§2)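 Female Swiss mice (20-22 g) bearing subcutaneous […] (3×10⁶ cells, right flank) were dosed intraperitoneally daily with saline, 15 or 30 mg/kg, or 5-FU 20 mg/kg (n = 6) and killed on day 14. Body weight was recorded daily. Thymus and spleen indexes were calculated as organ weight divided by final body weight. Mean ± S.E.M.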
# Mus musculus [12] = assay: Toxicity in Swiss mouse xenografted with […] assessed as effect on thymus index at 15 to 30 mg/kg, ip dosed every day for 14 days; format: organism-based; details: in vivo, 336 h; procedure, shortened: as §2
# Mus musculus [13] = assay: Toxicity in Swiss mouse xenografted with […] assessed as effect on spleen index at 15 to 30 mg/kg, ip dosed every day for 14 days; format: organism-based; details: in vivo, 336 h; procedure, shortened: as §2
# HepG2 [14] = assay: Induction of apoptosis in human HepG2 cells assessed as reduction in pro-caspase-3 protein expression at 1 to 8 umol/L incubated for 12 to 48 hrs by Western blot analysis; format: functional, cell-based
# Procedure, shortened: (§3)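 Western blot. HepG2 cells were seeded at 5×10⁵/well with compound in 10% FBS at 37°C: 1, 2, 4 or 8 μM for 24 h, or 4 μmol/L over a time course. The vehicle was 0.5% DMSO. Cleared lysates were quantified by BCA and run on 10% SDS-PAGE, then transferred to PVDF. Membranes were blocked in 5% milk/TBST with primary antibodies at 1:2000 at 4°C, HRP secondary at 1:2000 for 2 h, and ECL detection. GAPDH served as loading control.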
# HepG2 [15] = assay: Induction of apoptosis in human HepG2 cells assessed as reduction in pro-caspase-9 protein expression at 1 to 8 umol/L incubated for 12 to 48 hrs by Western blot analysis; format: functional, cell-based; procedure, shortened: as §3
# HepG2 [16] = assay: Induction of apoptosis in human HepG2 cells assessed as reduction in Bcl2 protein expression at 1 to 8 umol/L incubated for 12 to 48 hrs by Western blot analysis; format: functional, cell-based; procedure, shortened: as §3
# HepG2 [17] = assay: Induction of apoptosis in human HepG2 cells assessed as reduction in Bcl-XL protein expression at 1 to 8 umol/L incubated for 12 to 48 hrs by Western blot analysis; format: functional, cell-based; procedure, shortened: as §3
# HepG2 [18] = assay: Induction of apoptosis in human HepG2 cells assessed as reduction in Akt protein expression at 1 to 8 umol/L incubated for 12 to 48 hrs by Western blot analysis; format: functional, cell-based; procedure, shortened: as §3
# HepG2 [19] = assay: Induction of apoptosis in human HepG2 cells assessed as reduction in Bcl2 protein expression by Western blot analysis; format: functional, cell-based; procedure, shortened: as §3
# HepG2 [20] = assay: Induction of apoptosis in human HepG2 cells assessed as reduction in Bcl-XL protein expression by Western blot analysis; format: functional, cell-based; procedure, shortened: as §3
# HepG2 [21] = assay: Induction of apoptosis in human HepG2 cells assessed as increase in Bax protein expression by Western blot analysis; format: functional, cell-based; procedure, shortened: as §3
# HepG2 [22] = assay: Induction of apoptosis in human HepG2 cells incubated for 24 hrs by Annexin V-FITC/propidium iodide staining based flow cytometry (reference value: 1.96%); format: functional, cell-based
# Heps (mouse) [23] = assay: Antitumour activity against murine HepS cells xenografted in Swiss mouse assessed as inhibition of tumor growth at 15 mg/kg, ip dosed every day for 14 days; details: 336 h, read-out: TGI
# Heps (mouse) [24] = assay: Antitumour activity against murine HepS cells xenografted in Swiss mouse assessed as inhibition of tumor growth at 30 mg/kg, ip dosed every day for 14 days; details: 336 h, read-out: TGI
# Heps (mouse) [25] = assay: Antitumour activity against murine HepS cells xenografted in Swiss mouse assessed as reduction in tumor size at 15 to 30 mg/kg, ip dosed every day for 14 days
# HepG2 [26] = assay: Induction of apoptosis in human HepG2 cells assessed as increase in p53 protein expression at 1 to 8 umol/L incubated for 12 to 48 hrs by Western blot analysis
# Heps (mouse) [27] = assay: Antitumour activity against murine HepS cells xenografted in Swiss mouse assessed as reduction in tumor weight at 15 to 30 mg/kg, ip dosed every day for 14 days
# Mus musculus [28] = assay: Toxicity in Swiss mouse xenografted with human HepG2 cells assessed as reduction in body weight at 20 mg/kg, ip dosed every day for 14 days; format: organism-based; details: in vivo, 336 h
# Procedure, shortened: (§4)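 Female Swiss mice (20-22 g) received 3×10⁶ HepG2 cells subcutaneously in the right flank. After 7-21 days they were randomised into groups of 6, including a saline control, and given daily intraperitoneal injections for 14 days. Body weight was recorded daily. Mice were killed on day 14, and tumour wet weight gave the % inhibition. Data are mean ± S.E.M.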
# HepG2 [29] = assay: Antitumour activity against human HepG2 cells xenografted in Swiss mouse assessed as inhibition of tumor growth at 20 mg/kg, ip dosed every day for 14 days; format: functional; details: 336 h, read-out: TGI; procedure, shortened: as §4
compound,measurement,setting,value
COc1ccc(/C=C/C(=O)OC[C@H]2O[C@H]3c4c(cc(O)c(OC)c4O)C(=O)O[C@@H]3[C@@H](O)[C@@H]2O)cc1OC,IC50,PC-3,> 100 µM
same,IC50,A549,> 100 µM
same,IC50,SGC-7901,58.9 µM
same,IC50,MCF7,> 100 µM
same,IC50,HepG2 [1],86.1 µM
COc1c(O)cc2c(c1O)[C@@H]1O[C@H](CO)[C@@H](O)[C@H](O)[C@H]1OC2=O [BERGENIN],IC50,PC-3,> 100 µM
same,IC50,A549,77.3 µM
same,IC50,SGC-7901,23.6 µM
same,IC50,MCF7,> 100 µM
same,IC50,HepG2 [1],34.6 µM
COc1cc(/C=C/C(=O)OC[C@H]2O[C@H]3c4c(cc(O)c(OC)c4O)C(=O)O[C@@H]3[C@@H](O)[C@@H]2O)cc(OC)c1,IC50,PC-3,26.3 µM
same,IC50,A549,12.3 µM
same,IC50,SGC-7901,27.8 µM
same,IC50,MCF7,6.25 µM
same,IC50,HepG2 [1],16.8 µM
COc1ccc(/C=C/C(=O)OC[C@H]2O[C@H]3c4c(cc(O)c(OC)c4O)C(=O)O[C@@H]3[C@@H](O)[C@@H]2O)cc1,IC50,PC-3,> 100 µM
same,IC50,A549,26.4 µM
same,IC50,SGC-7901,15.9 µM
same,IC50,MCF7,18.7 µM
same,IC50,HepG2 [1],29.7 µM
COc1c(O)cc2c(c1O)[C@@H]1O[C@H](COC(=O)/C=C/c3ccc(C#N)cc3)[C@@H](O)[C@H](O)[C@H]1OC2=O,IC50,PC-3,27 µM
same,IC50,A549,10.7 µM
same,IC50,SGC-7901,8.32 µM
same,IC50,MCF7,7.34 µM
same,IC50,HepG2 [1],5.23 µM
same,Activity,HepG2 [2],57.64%
same,Activity,HepG2 [3],28.43%
same,Activity,HepG2 [4],13.93%
same,Activity,HepG2 [5],51.15%
same,Activity,HepG2 [6],19.92%
same,Activity,HepG2 [7],28.93%
same,Activity,HepG2 [8],5.58%
same,Activity,HepG2 [9],10.68%
same,Activity,HepG2 [10],20.68%
same,Activity,Mus musculus [11],Non-Toxic
same,Activity,Mus musculus [12],Non-Toxic
same,Activity,Mus musculus [13],Non-Toxic
same,Activity,HepG2 [14],Active
same,Activity,HepG2 [15],Active
same,Activity,HepG2 [16],Active
same,Activity,HepG2 [17],Active
same,Activity,HepG2 [18],Active
same,Activity,HepG2 [19],Dose-dependent effect
same,Activity,HepG2 [20],Dose-dependent effect
same,Activity,HepG2 [21],Dose-dependent effect
same,Activity,HepG2 [22],Dose-dependent effect
same,inhibition in vivo at 15 mg/kg,Heps (mouse) [23],45.4%
same,inhibition in vivo at 30 mg/kg,Heps (mouse) [24],61%
same,Activity,Heps (mouse) [25],Dose-dependent effect
same,Activity,HepG2 [26],Active
same,Activity,Heps (mouse) [27],Dose-dependent effect
COc1cc(/C=C/C(=O)OC[C@H]2O[C@H]3c4c(cc(O)c(OC)c4O)C(=O)O[C@@H]3[C@@H](O)[C@@H]2O)cc(OC)c1OC,IC50,PC-3,12.1 µM
same,IC50,A549,5.46 µM
same,IC50,SGC-7901,7.53 µM
same,IC50,MCF7,11.7 µM
same,IC50,HepG2 [1],6.62 µM
O=c1[nH]cc(F)c(=O)[nH]1 [FLUOROURACIL],IC50,PC-3,38.6 µM
same,IC50,A549,10.7 µM
same,IC50,SGC-7901,13.2 µM
same,IC50,MCF7,7.67 µM
same,IC50,HepG2 [1],17.4 µM
same,Activity,Mus musculus [28],Toxic
same,inhibition in vivo at 20 mg/kg,HepG2 [29],52.2%
COc1c(O)cc2c(c1O)[C@@H]1O[C@H](COC(=O)/C=C/c3cc([N+](=O)[O-])cc([N+](=O)[O-])c3)[C@@H](O)[C@H](O)[C@H]1OC2=O,IC50,PC-3,> 100 µM
same,IC50,A549,> 100 µM
same,IC50,SGC-7901,> 100 µM
same,IC50,MCF7,> 100 µM
same,IC50,HepG2 [1],> 100 µM
